Active and inactive are the calls of the source. No cut-off for these calls is given here.
What was measured:
Format in all cases: cell-based
[1] = molecular target: T1, GABA-A receptor; alpha-1/beta-2/gamma-2 (Homo sapiens, UniProt P14867+P18507+P47870); assay: Positive allosteric modulation of GABAA alpha1beta2gamma2 receptor (unknown origin) stably expressed in CHO cells assessed as activation of GABA-induced response in presence of GABA by FLIPR assay
T1 sequence (P14867 whole entry): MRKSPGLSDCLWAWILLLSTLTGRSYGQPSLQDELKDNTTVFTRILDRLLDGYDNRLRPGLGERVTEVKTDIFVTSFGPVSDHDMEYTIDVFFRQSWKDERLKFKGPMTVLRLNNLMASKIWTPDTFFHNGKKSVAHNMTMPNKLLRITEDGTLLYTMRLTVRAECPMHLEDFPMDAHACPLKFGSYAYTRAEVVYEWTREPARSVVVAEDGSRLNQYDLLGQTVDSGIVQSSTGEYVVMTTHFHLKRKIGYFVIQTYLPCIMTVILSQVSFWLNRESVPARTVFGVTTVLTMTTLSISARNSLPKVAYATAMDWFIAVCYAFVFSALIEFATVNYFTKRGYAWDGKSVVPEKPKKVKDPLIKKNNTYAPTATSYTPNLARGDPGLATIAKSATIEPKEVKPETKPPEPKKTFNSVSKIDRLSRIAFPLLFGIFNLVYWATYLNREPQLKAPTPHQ
T1 sequence (P47870 whole entry): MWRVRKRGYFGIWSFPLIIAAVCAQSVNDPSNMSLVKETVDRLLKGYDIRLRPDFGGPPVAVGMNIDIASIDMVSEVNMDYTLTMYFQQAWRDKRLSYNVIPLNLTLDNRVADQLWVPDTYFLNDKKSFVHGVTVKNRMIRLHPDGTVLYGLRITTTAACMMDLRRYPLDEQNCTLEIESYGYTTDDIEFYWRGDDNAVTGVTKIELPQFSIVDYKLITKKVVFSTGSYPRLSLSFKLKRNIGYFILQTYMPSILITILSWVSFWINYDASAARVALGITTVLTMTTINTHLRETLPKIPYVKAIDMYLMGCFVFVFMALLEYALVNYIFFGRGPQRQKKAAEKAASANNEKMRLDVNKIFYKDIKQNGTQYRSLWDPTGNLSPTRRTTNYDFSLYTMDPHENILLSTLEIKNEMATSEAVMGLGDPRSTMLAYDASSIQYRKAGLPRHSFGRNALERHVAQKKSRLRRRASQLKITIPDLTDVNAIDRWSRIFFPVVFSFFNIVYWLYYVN
T1 sequence (P18507 whole entry): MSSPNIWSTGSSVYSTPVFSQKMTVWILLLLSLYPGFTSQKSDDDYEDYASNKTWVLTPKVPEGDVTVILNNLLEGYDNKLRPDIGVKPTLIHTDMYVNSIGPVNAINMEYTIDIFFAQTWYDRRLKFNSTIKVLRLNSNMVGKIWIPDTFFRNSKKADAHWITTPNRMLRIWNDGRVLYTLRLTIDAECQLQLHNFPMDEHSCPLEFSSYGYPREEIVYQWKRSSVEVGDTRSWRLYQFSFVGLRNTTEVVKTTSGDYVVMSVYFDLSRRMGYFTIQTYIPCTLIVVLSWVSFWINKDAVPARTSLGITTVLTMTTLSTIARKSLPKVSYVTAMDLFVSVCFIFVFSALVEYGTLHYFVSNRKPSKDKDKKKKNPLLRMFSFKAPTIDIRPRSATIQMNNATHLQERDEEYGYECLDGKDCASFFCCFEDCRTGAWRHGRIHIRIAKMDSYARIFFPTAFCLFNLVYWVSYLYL

[2] = molecular target: T2, GABA-A receptor; alpha-1/beta-2/gamma-2 (Homo sapiens) (UniProt P14867+P47870+P18507); assay: Positive allosteric modulation of GABAA alpha1beta2gamma2 receptor (unknown origin) stably expressed in CHO cells assessed as activation of GABA-induced response at 5 uM in presence of flumazenil by FLIPR assay; details: filed as positive allosteric modulator
Outline: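 For the benzodiazepine-site test, α1β2γ2-CHO cells in the FLIPR membrane-potential assay received compound at 5 μM plus flumazenil at 0.001–10 μM, with 2 μM GABA added at 295 s. Activation was the fluorescence change at 270–330 s, normalized to 200 μM GABA. Controls were 2 μM GABA, 200 μM GABA and 0.2% DMSO.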

[3] = molecular target: T2, GABA-A receptor; alpha-1/beta-2/gamma-2 (Homo sapiens); assay: Additive positive allosteric modulation of GABAA alpha1beta2gamma2 receptor (unknown origin) stably expressed in CHO cells assessed as activation of GABA-induced response at 0.5 to 4 uM in presence of allopregnanolone by FLIPR assay; details: filed as positive allosteric modulator, dose 0.5-4 µM, DDE = dose-dependent effect
Outline: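 The FLIPR membrane-potential assay used α1β2γ2-CHO cells. Compound was tested at 0.5, 1.0, 2.0 and 4.0 μM together with a fixed 0.25 μM allopregnanolone, and 2 μM GABA was added at 295 s. The fluorescence change at 270–330 s was normalized to 200 μM GABA. Plates included 2 μM GABA, 200 μM GABA and 0.2% DMSO controls.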

[4] = molecular target: T2, GABA-A receptor; alpha-1/beta-2/gamma-2 (Homo sapiens); assay: Additive positive allosteric modulation of GABAA alpha1beta2gamma2 receptor (unknown origin) stably expressed in CHO cells assessed as activation of GABA-induced response at 0.5 to 8 uM in presence of etazolate by FLIPR assay; details: filed as positive allosteric modulator, dose 0.5-8 µM
Outline: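 In the FLIPR membrane-potential assay on α1β2γ2-CHO cells, compound at 0.5–8.0 μM was tested with etazolate at a fixed concentration (0.78 μM per the methods). 2 μM GABA was added at 295 s. The fluorescence change at 270–330 s was normalized to 200 μM GABA. Controls were 2 μM GABA, 200 μM GABA and 0.2% DMSO.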

[5] = molecular target: T2, GABA-A receptor; alpha-1/beta-2/gamma-2 (Homo sapiens); assay: Additive positive allosteric modulation of GABAA alpha1beta2gamma2 receptor (unknown origin) stably expressed in CHO cells assessed as activation of GABA-induced response at 0.5 to 8 uM in presence of diazepam by FLIPR assay; details: filed as positive allosteric modulator, dose 0.5-8 µM
Outline: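 α1β2γ2-CHO cells were run in the FLIPR membrane-potential assay. Activation was the fluorescence change at 270–330 s, normalized to 200 μM GABA. Controls were 2 μM GABA, 200 μM GABA and 0.2% DMSO.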

[6] = molecular target: T2, GABA-A receptor; alpha-1/beta-2/gamma-2 (Homo sapiens); assay: Positive allosteric modulation of GABAA alpha1beta2gamma2 receptor (unknown origin) stably expressed in CHO cells assessed as activation of GABA-induced response at 10 uM in presence of pregnenolone sulfate by FLIPR assay; details: filed as positive allosteric modulator
Outline: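 Compound was held at 10 μM with pregnenolone sulfate at 0.001–10 μM in the FLIPR membrane-potential assay on α1β2γ2-CHO cells, and 2 μM GABA was added at 295 s. The fluorescence change at 270–330 s was normalized to 200 μM GABA. Controls were 2 μM GABA, 200 μM GABA and 0.2% DMSO.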

Compound | EC50 [1] | also measured
C=C/C(C)=C/C[C@]1(C)[C@H](C)C[C@H](OC(C)=O)[C@]23C(=C[C@@H](OC(C)=O)C[C@@H]12)[C@@H](OC(C)=O)O[C@H]3OC(C)=O | 4.6 µM | 
CC1=C2[C@H](/C=C(\C)C(=O)O)CC[C@@H](C)[C@H]2CC1 [VALERENIC ACID] | 12.6 µM | 
C=C/C(C)=C/C[C@]1(C)[C@H](C)C[C@H](O)[C@]23C(=C[C@@H](OC(C)=O)C[C@@H]12)[C@@H](OC(C)=O)O[C@H]3OC(C)=O | 0.5 µM | 
C=CCc1ccc(O)c(-c2cc(CC=C)ccc2O)c1 [MAGNOLOL] | 4.8 µM | 
C=C/C(C)=C/C[C@]1(C)[C@H](C)C[C@H](OC)[C@]23C(=C[C@@H](OC(C)=O)C[C@@H]12)[C@@H](OC(C)=O)O[C@H]3OC(C)=O | 1.4 µM | Activity [2]: Active; Activity [3]: Dde; Activity [4]: Active; Activity [5]: Active; Activity [6]: Active
O=C(/C=C/C=C/c1ccc2c(c1)OCO2)N1CCCCC1 [PIPERINE] | 5.8 µM | 

— ChEMBL document CHEMBL5143681, “Clerodane Diterpenes from Casearia corymbosa as Allosteric GABAA Receptor Modulators” (J Nat Prod, 2022)
